ChEMBL document CHEMBL1149086, “Antimalarial and antitumor evaluation of novel C-10 non-acetal dimers of 10beta-(2-hydroxyethyl)deoxoartemisinin” (J Med Chem, 2004)

Assays:
Jurkat = test: Inhibitory concentration against Jurkat cells; assay type: functional, cell-based; conditions: Homo sapiens
Procedure, shortened: (§1)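 HL60 (2.5 × 10⁴/well) or Jurkat (1 × 10⁵/well) in RPMI-1640 with 10% FBS and 1% L-glutamine, 5% CO2, 37 °C. Exposed to 10⁻¹⁰–10⁻⁴ M for 72 h, final DMSO below 0.5% v/v. [3H]-thymidine (0.5 μCi) added for the final 24 h. Incorporation counted by β-scintillation.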

CCRF-CEM [1] = test: Concentration of the drug required to achieve 50% cytotoxicity against leukemia CCRF-CEM cell line; assay type: cell-based; conditions: human
CCRF-CEM [2] = test: Concentration of the drug required to achieve 50% cytotoxicity against leukemia HL-60(TB) cell line; assay type: cell-based; conditions: human
CCRF-CEM [3] = test: Concentration required to achieve total growth inhibition against leukemia CCRF-CEM cell line; assay type: functional; conditions: Homo sapiens
COLO 205 [4] = test: inhibition against colon COLO 205 cancer cell line; assay type: functional; conditions: Homo sapiens
CCRF-CEM [5] = test: inhibition against leukemia CCRF-CEM cell line; assay type: functional; conditions: Homo sapiens
COLO 205 [6] = test: Concentration of the drug required to achieve 50% cytotoxicity against colon COLO 205 cancer cell line; assay type: cell-based; conditions: human
COLO 205 [7] = test: Concentration required to achieve total growth inhibition against colon COLO 205 cancer cell line; assay type: functional; conditions: Homo sapiens
HCT-15 [8] = test: Concentration required to achieve total growth inhibition against colon HCT-15 cancer cell line; assay type: functional; conditions: Homo sapiens
HCT-15 [9] = test: Concentration of the drug required to achieve 50% cytotoxicity against colon HCT-15 cancer cell line; assay type: cell-based; conditions: human
HCT-116 [10] = test: Concentration required to achieve total growth inhibition against colon HCT116 cancer cell line; assay type: functional; conditions: Homo sapiens
HCT-15 [11] = test: inhibition against colon HCT-15 cancer cell line; assay type: functional; conditions: Homo sapiens
HL-60 [12] = test: inhibition against leukemia HL-60(TB) cell line; assay type: functional; conditions: Homo sapiens
HL-60 [13] = test: Concentration required to achieve total growth inhibition against leukemia HL-60(TB) cell line; assay type: functional; conditions: Homo sapiens
HCT-116 [14] = test: Concentration of the drug required to achieve 50% cytotoxicity against colon HCT116 cancer cell line; assay type: cell-based; conditions: human
HCC 2998 [15] = test: Concentration required to achieve total growth inhibition against colon HCC2998 cancer cell line; assay type: functional; conditions: Homo sapiens
HCT-116 [16] = test: inhibition against colon HCT116 cancer cell line; assay type: functional; conditions: Homo sapiens
HCC 2998 [17] = test: inhibition against colon HCC2998 cancer cell line; assay type: functional; conditions: Homo sapiens
HCC 2998 [18] = test: Concentration of the drug required to achieve 50% cytotoxicity against colon HCC2998 cancer cell line; assay type: cell-based; conditions: human
HT-29 [19] = test: Concentration of the drug required to achieve 50% cytotoxicity against colon HT-29 cancer cell line; assay type: cell-based; conditions: human
HT-29 [20] = test: inhibition against colon HT-29 cancer cell line; assay type: functional; conditions: Homo sapiens
HT-29 [21] = test: Concentration required to achieve total growth inhibition against colon HT-29 cancer cell line; assay type: functional; conditions: Homo sapiens
KM12 [22] = test: Concentration required to achieve total growth inhibition against colon KM12 cancer cell line; assay type: functional; conditions: Homo sapiens
K562 [23] = test: Concentration required to achieve total growth inhibition against leukemia K-562 cell line; assay type: functional; conditions: Homo sapiens
KM12 [24] = test: inhibition against colon KM12 cancer cell line; assay type: functional; conditions: Homo sapiens
KM12 [25] = test: Concentration of the drug required to achieve 50% cytotoxicity against colon KM12 cancer cell line; assay type: cell-based; conditions: human
MOLT-4 [26] = test: inhibition against leukemia MOLT-4 cell line; assay type: functional; conditions: Homo sapiens
LOX IMVI [27] = test: inhibition against melanoma LOX IMVI cell line; assay type: functional; conditions: Homo sapiens
LOX IMVI [28] = test: Concentration of the drug required to achieve 50% cytotoxicity against melanoma LOX IMVI cell line; assay type: cell-based; conditions: human
LOX IMVI [29] = test: Concentration required to achieve total growth inhibition against melanoma LOX IMVI cell line; assay type: functional; conditions: Homo sapiens
MCF7 [30] = test: Concentration required to achieve total growth inhibition against breast MCF-7 cancer cell line; assay type: functional; conditions: Homo sapiens
MCF7 [31] = test: Concentration of the drug required to achieve 50% cytotoxicity against breast MCF-7 cancer cell line; assay type: cell-based; conditions: human
Malme-3M [32] = test: inhibition against melanoma MALME-3M cell line; assay type: functional; conditions: Homo sapiens
Malme-3M [33] = test: Concentration of the drug required to achieve 50% cytotoxicity against melanoma MALME-3M cell line; assay type: cell-based; conditions: human
MOLT-4 [34] = test: Concentration required to achieve total growth inhibition against leukemia MOLT-4 cell line; assay type: functional; conditions: Homo sapiens
Malme-3M [35] = test: Concentration required to achieve total growth inhibition against melanoma MALME-3M cell line; assay type: functional; conditions: Homo sapiens
MOLT-4 [36] = test: Concentration of the drug required to achieve 50% cytotoxicity against leukemia MOLT-4 cell line; assay type: cell-based; conditions: human
NCI/ADR-RES [37] = test: inhibition against breast NCI/ ADR-RES cancer cell line; assay type: functional; conditions: Homo sapiens
NCI/ADR-RES [38] = test: Concentration of the drug required to achieve 50% cytotoxicity against breast NCI/ ADR-RES cancer cell line; assay type: cell-based; conditions: human
NCI/ADR-RES [39] = test: Concentration required to achieve total growth inhibition against breast NCI/ ADR-RES cancer cell line; assay type: functional; conditions: Homo sapiens
PC-3 [40] = test: Concentration of the drug required to achieve 50% cytotoxicity against prostate PC-3 cell line; assay type: cell-based; conditions: human
PC-3 [41] = test: inhibition against prostate PC-3 cell line; assay type: functional; conditions: Homo sapiens
Plasmodium falciparum = test: In vitro antimalarial activity against Plasmodium falciparum HB3 by [3H]hypoxanthine uptake; assay type: functional, organism-based
PC-3 [42] = test: Concentration required to achieve total growth inhibition against prostate PC-3 cell line; assay type: functional; conditions: Homo sapiens
RPMI-8226 [43] = test: Concentration of the drug required to achieve 50% cytotoxicity against leukemia RPMI-8226 cell line; assay type: cell-based; conditions: human
RPMI-8226 [44] = test: Concentration required to achieve total growth inhibition against leukemia RPMI-8226 cell line; assay type: functional; conditions: Homo sapiens
SW-620 [45] = test: inhibition against colon SW-620 cancer cell line; assay type: functional; conditions: Homo sapiens
SW-620 [46] = test: Concentration of the drug required to achieve 50% cytotoxicity against colon SW-620 cancer cell line; assay type: cell-based; conditions: human
SR [47] = test: inhibition against leukemia SR cell line; assay type: functional; conditions: Homo sapiens
SR [48] = test: Concentration of the drug required to achieve 50% cytotoxicity against leukemia SR cell line; assay type: cell-based; conditions: human
SR [49] = test: Concentration required to achieve total growth inhibition against leukemia SR cell line; assay type: functional; conditions: Homo sapiens
SW-620 [50] = test: Concentration required to achieve total growth inhibition against colon SW-620 cancer cell line; assay type: functional; conditions: Homo sapiens
SK-MEL-5 [51] = test: inhibition against melanoma SK-MEL-5 cell line; assay type: functional; conditions: Homo sapiens
SK-MEL-5 [52] = test: Concentration required to achieve total growth inhibition against melanoma SK-MEL-5 cell line; assay type: functional; conditions: Homo sapiens
T47D [53] = test: inhibition against breast T-47D cancer cell line; assay type: functional; conditions: Homo sapiens
T47D [54] = test: Concentration of the drug required to achieve 50% cytotoxicity against breast T-47D cancer cell line; assay type: cell-based; conditions: human
T47D [55] = test: Concentration required to achieve total growth inhibition against breast T-47D cancer cell line; assay type: functional; conditions: Homo sapiens
UACC-62 [56] = test: inhibition against melanoma UACC-62 cell line; assay type: functional; conditions: Homo sapiens
UACC-62 [57] = test: Concentration of the drug required to achieve 50% cytotoxicity against melanoma UACC-62 cell line; assay type: cell-based; conditions: human
UACC-62 [58] = test: Concentration required to achieve total growth inhibition against melanoma UACC-62 cell line; assay type: functional; conditions: Homo sapiens
HL-60 [59] = test: Inhibitory concentration against HL60 cells; assay type: functional, cell-based; conditions: Homo sapiens; procedure, shortened: as §1
SK-MEL-5 [60] = test: Concentration of the drug required to achieve 50% cytotoxicity against melanoma SK-MEL-5 cell line; assay type: cell-based; conditions: human
RPMI-8226 [61] = test: inhibition against leukemia RPMI-8226 cell line; assay type: functional; conditions: Homo sapiens
K562 [62] = test: inhibition against leukemia K-562 cell line; assay type: functional; conditions: Homo sapiens
MCF7 [63] = test: inhibition against breast MCF-7 cancer cell line; assay type: functional; conditions: Homo sapiens

## COP(=O)(OCC[C@H]1O[C@@H]2OC3(C)CC[C@H]4[C@H](C)CC[C@@H]([C@H]1C)[C@@]24OO3)OCC[C@H]1O[C@@H]2OC3(C)CC[C@H]4[C@H](C)CC[C@@H]([C@H]1C)[C@@]24OO3 (single isomer, unassigned)
Jurkat
  IC50: 7.7 µM
CCRF-CEM [1]
  LC50: 100 µM
CCRF-CEM [2]
  LC50: 20 µM
CCRF-CEM [3]
  TGI: 30 µM
COLO 205 [4]
  GI50: < 0.01 µM
CCRF-CEM [5]
  GI50: 0.769 µM
COLO 205 [6]
  LC50: 2.59 µM
COLO 205 [7]
  TGI: 0.21 µM
HCT-15 [8]
  TGI: 14.4 µM
HCT-15 [9]
  LC50: 38.7 µM
HCT-116 [10]
  TGI: 32.6 µM
HCT-15 [11]
  GI50: < 0.01 µM
HL-60 [12]
  GI50: < 0.01 µM
HL-60 [13]
  TGI: 1 µM
HCT-116 [14]
  LC50: > 100 µM
HCC 2998 [15]
  TGI: 16.4 µM
HCT-116 [16]
  GI50: 1.85 µM
HCC 2998 [17]
  GI50: 1.25 µM
HCC 2998 [18]
  LC50: 52.9 µM
HT-29 [19]
  LC50: 40 µM
HT-29 [20]
  GI50: < 0.01 µM
HT-29 [21]
  TGI: 12.6 µM
KM12 [22]
  TGI: 12.6 µM
K562 [23]
  TGI: 1.17 µM
KM12 [24]
  GI50: < 0.01 µM
KM12 [25]
  LC50: 40 µM
MOLT-4 [26]
  GI50: < 0.01 µM
LOX IMVI [27]
  GI50: < 0.01 µM
LOX IMVI [28]
  LC50: 52.9 µM
LOX IMVI [29]
  TGI: 16.4 µM
MCF7 [30]
  TGI: 18.3 µM
MCF7 [31]
  LC50: 72.2 µM
Malme-3M [32]
  GI50: 0.0474 µM
Malme-3M [33]
  LC50: > 100 µM
MOLT-4 [34]
  TGI: 9.8 µM
Malme-3M [35]
  TGI: 32.6 µM
MOLT-4 [36]
  LC50: 33.5 µM
NCI/ADR-RES [37]
  GI50: 0.994 µM
NCI/ADR-RES [38]
  LC50: 75.5 µM
NCI/ADR-RES [39]
  TGI: 22.1 µM
PC-3 [40]
  LC50: 70.3 µM
PC-3 [41]
  GI50: < 0.01 µM
Plasmodium falciparum
  IC50: 0.09 nM
PC-3 [42]
  TGI: 18.8 µM
RPMI-8226 [43]
  LC50: > 100 µM
RPMI-8226 [44]
  TGI: 13.7 µM
SW-620 [45]
  GI50: < 0.01 µM
SW-620 [46]
  LC50: 40 µM
SR [47]
  GI50: < 0.01 µM
SR [48]
  LC50: > 100 µM
SR [49]
  TGI: 2.84 µM
SW-620 [50]
  TGI: 12.6 µM
SK-MEL-5 [51]
  GI50: 0.199 µM
SK-MEL-5 [52]
  TGI: 15.2 µM
T47D [53]
  GI50: < 0.01 µM
T47D [54]
  LC50: 25.6 µM
T47D [55]
  TGI: < 10 µM
UACC-62 [56]
  GI50: 0.486 µM
UACC-62 [57]
  LC50: 42.9 µM
UACC-62 [58]
  TGI: 18.4 µM
HL-60 [59]
  IC50: 0.143 µM
SK-MEL-5 [60]
  LC50: 38.9 µM
RPMI-8226 [61]
  GI50: < 0.01 µM
K562 [62]
  GI50: < 0.01 µM
MCF7 [63]
  GI50: 0.0503 µM
